Consider 19 compounds from ChEMBL document CHEMBL1148385, “Synthesis and opioid activity of side-chain-to-side-chain cyclic dynorphin A-(1-11) amide analogues cyclized between positions 2 and 5. 1. Substitutions in position 3” (J Med Chem, 2004).

The structures appear in SMILES notation. Where a SMILES comes first, the peptide text is derived from it.

For orientation: Ki means the dissociation constant of the complex between target and ligand, obtained from inhibition or displacement. For orientation: EC50 means the midpoint of the concentration-response curve.

Assay [1] concerns the target T1, Kappa-type opioid receptor (Rattus norvegicus, UniProt P34975). In words: Binding affinity towards Opioid receptor kappa 1 expressed in CHO cells was determined by using [3H]diprenorphine as radioligand. The assay is classed as cell-based. The gist of the method:
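Competition binding at room temperature on CHO cells stably expressing cloned rat κ (radioligand [³H]diprenorphine, KD 0.45 nM), rat μ ([³H]DAMGO, KD 0.49 nM) or mouse δ ([³H]DPDPE, KD 1.76 nM) receptors. Peptidase inhibitors (10 μM bestatin, 30 μM captopril, 50 μM L-leucyl-L-leucine) and 3 mM Mg²⁺ present. Nonspecific binding defined with 10 μM Dyn A-(1–13)NH₂, DAMGO or DPDPE respectively. Logistic fit for IC50; Ki via Cheng–Prusoff; mean ± SEM, ≥3 assays.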

The next assay has as its target Mu-type opioid receptor (Rattus norvegicus, UniProt P33535). The assay is described as follows: Binding affinity towards Opioid receptor mu 1 expressed in CHO cells was determined by using[3H]DAMGO as radioligand. In kind it is cell-based.
The target in assay [2] is Delta-type opioid receptor (Mus musculus, UniProt P32300). The assay is described as follows: Binding affinity towards opioid receptor delta 1 expressed in CHO cells was determined by using [3H]DPDPE as radioligand. The assay is classed as cell-based.
The target of assay [3] is T1, Kappa-type opioid receptor. In words: Inhibition of forskolin-stimulated adenylyl cyclase activity by compound in CHO cells expressing Opioid receptor kappa 1. In kind it is functional, cell-based. The gist of the method: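 CHO cells stably expressing cloned rat κ receptor were incubated 40 min at 37 °C with 50 μM forskolin and various peptide concentrations. RO20-1724 (50 μM) and peptidase inhibitors (bestatin, captopril, L-leucyl-L-leucine) were present. [³H]cAMP was counted, with [¹⁴C]cAMP added for recovery correction and counts corrected for crossover. Mean ± SEM of 2–3 separate assays.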

T1 sequence (P34975 whole entry): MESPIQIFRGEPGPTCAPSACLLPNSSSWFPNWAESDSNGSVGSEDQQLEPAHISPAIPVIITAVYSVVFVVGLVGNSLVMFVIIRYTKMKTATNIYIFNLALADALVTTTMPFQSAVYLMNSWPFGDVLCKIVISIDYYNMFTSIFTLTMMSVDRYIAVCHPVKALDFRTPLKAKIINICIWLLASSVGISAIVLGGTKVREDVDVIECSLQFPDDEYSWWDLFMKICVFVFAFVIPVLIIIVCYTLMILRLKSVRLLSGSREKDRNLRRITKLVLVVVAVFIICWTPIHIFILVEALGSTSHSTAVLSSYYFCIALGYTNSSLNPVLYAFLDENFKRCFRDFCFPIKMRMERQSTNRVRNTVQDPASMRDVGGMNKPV
Sequence of Mu-type opioid receptor (P33535 whole entry): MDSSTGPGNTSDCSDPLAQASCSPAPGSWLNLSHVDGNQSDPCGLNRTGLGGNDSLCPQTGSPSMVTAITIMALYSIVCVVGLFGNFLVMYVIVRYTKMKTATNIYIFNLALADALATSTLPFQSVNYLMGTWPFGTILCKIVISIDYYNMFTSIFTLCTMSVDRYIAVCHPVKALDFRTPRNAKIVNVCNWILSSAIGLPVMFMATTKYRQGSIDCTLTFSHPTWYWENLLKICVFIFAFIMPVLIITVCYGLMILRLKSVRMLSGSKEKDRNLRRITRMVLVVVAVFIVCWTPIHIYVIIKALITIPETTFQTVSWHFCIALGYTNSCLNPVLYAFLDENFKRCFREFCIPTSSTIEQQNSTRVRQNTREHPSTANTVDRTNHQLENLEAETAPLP
Sequence of Delta-type opioid receptor (P32300 whole entry): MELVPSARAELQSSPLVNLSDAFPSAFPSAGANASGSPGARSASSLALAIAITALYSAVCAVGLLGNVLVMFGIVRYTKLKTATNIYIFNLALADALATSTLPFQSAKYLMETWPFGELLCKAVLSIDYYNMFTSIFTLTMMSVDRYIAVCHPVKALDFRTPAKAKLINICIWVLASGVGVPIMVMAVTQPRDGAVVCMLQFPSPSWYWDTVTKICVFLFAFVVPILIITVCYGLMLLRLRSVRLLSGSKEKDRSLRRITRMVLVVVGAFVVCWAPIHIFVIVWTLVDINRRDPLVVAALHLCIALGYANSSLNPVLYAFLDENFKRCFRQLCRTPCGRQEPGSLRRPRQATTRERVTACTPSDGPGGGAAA

Consider `CC[C@H](C)[C@H](NC(=O)[C@H](CCCN=C(N)N)NC(=O)[C@H](CCCN=C(N)N)NC(=O)[C@H](CN)NC(=O)[C@H](Cc1ccccc1)NC(=O)[C@@H](Cc1c[nH]c2ccccc12)NC(=O)[C@@H](CC(=O)O)NC(=O)[C@@H](N)Cc1ccc(O)cc1)C(=O)N[C@@H](CCCN=C(N)N)C(=O)N1CCC[C@H]1C(=O)N[C@@H](CCCCN)C(N)=O`, for which the Ki is 1.26 nM in assay [1], 4.57 nM on Mu-type opioid receptor and 813 nM in assay [2].
The corresponding values for `CC[C@H](C)[C@H](NC(=O)[C@H](CCCN=C(N)N)NC(=O)[C@H](CCCN=C(N)N)NC(=O)[C@H](CN)NC(=O)[C@H](Cc1ccccc1)NC(=O)[C@H](Cc1c[nH]c2ccccc12)NC(=O)[C@@H](CC(=O)O)NC(=O)[C@@H](N)Cc1ccc(O)cc1)C(=O)N[C@@H](CCCN=C(N)N)C(=O)N1CCC[C@H]1C(=O)N[C@@H](CCCCN)C(N)=O` are 1.34 nM, 3.41 nM and 927 nM.
As to `CC[C@H](C)[C@H](NC(=O)[C@H](CCCN=C(N)N)NC(=O)[C@H](CCCN=C(N)N)NC(=O)[C@@H]1CNC(=O)C[C@@H](NC(=O)[C@@H](N)Cc2ccc(O)cc2)C(=O)NCC(=O)N[C@@H](Cc2ccccc2)C(=O)N1)C(=O)N[C@@H](CCCN=C(N)N)C(=O)N1CCC[C@H]1C(=O)N[C@@H](CCCCN)C(=O)N[C@@H](CC(C)C)C(=O)N[C@@H](CCCCN)C(N)=O` (HELM PEPTIDE1{Y.[dD].G.F.[O=C([C@H](CN[*:3])N[*:1])[*:2]].R.R.I.R.P.K.L.K.[am]}$PEPTIDE1,PEPTIDE1,2:R3-5:R3$$$V2.0), the Ki stood at 0.16 nM in assay [1], 1.17 nM at Mu-type opioid receptor and 3.31 nM in assay [2].
Regarding `CC[C@H](C)[C@H](NC(=O)[C@H](CCCN=C(N)N)NC(=O)[C@H](CCCN=C(N)N)NC(=O)[C@H](CC(C)C)NC(=O)[C@H](Cc1ccccc1)NC(=O)CNC(=O)CNC(=O)[C@@H](N)Cc1ccc(O)cc1)C(=O)N[C@@H](CCCN=C(N)N)C(=O)N1CCC[C@H]1C(=O)N[C@@H](CCCCN)C(N)=O`, the Ki in assay [1] stood at 0.14 nM.
Turning to `CC[C@H](C)[C@H](NC(=O)[C@H](CCCNC(=N)N)NC(=O)[C@H](CCCNC(=N)N)NC(=O)[C@H](CC(C)C)NC(=O)[C@H](Cc1ccccc1)NC(=O)[C@@H](C)NC(=O)CNC(=O)[C@@H](N)Cc1ccc(O)cc1)C(=O)N[C@@H](CCCNC(=N)N)C(=O)N1CCC[C@H]1C(=O)N[C@@H](CCCCN)C(N)=O`, the results for the Ki (in assay [1]; at Mu-type opioid receptor) were 0.34 nM and 19.8 nM, respectively.
As for `CC[C@H](C)[C@H](NC(=O)[C@H](CCCN=C(N)N)NC(=O)[C@H](CCCN=C(N)N)NC(=O)[C@H](CN)NC(=O)[C@H](Cc1ccccc1)NC(=O)[C@@H](C)NC(=O)[C@@H](CC(=O)O)NC(=O)[C@@H](N)Cc1ccc(O)cc1)C(=O)N[C@@H](CCCN=C(N)N)C(=O)N1CCC[C@H]1C(=O)N[C@@H](CCCCN)C(N)=O`, the Ki in assay [1] came out at 6.12 nM; on Mu-type opioid receptor, 4.21 nM; in assay [2], 959 nM.
For the compound `CC[C@H](C)[C@H](NC(=O)[C@H](CCCNC(=N)N)NC(=O)[C@H](CCCNC(=N)N)NC(=O)[C@@H]1CNC(=O)C[C@@H](NC(=O)[C@@H](N)Cc2ccc(O)cc2)C(=O)N[C@H](C)C(=O)N[C@@H](Cc2ccccc2)C(=O)N1)C(=O)N[C@@H](CCCNC(=N)N)C(=O)N1CCC[C@H]1C(=O)N[C@@H](CCCCN)C(N)=O`, the response in assay [3] was half-maximal at 0.54 nM (EC50). Moreover, the results for the Ki (in assay [1]; at Mu-type opioid receptor; in assay [2]) were 0.21 nM, 3.89 nM and 139 nM, respectively.
Regarding `CC[C@H](C)[C@H](NC(=O)[C@H](CCCN=C(N)N)NC(=O)[C@H](CCCN=C(N)N)NC(=O)[C@H](CN)NC(=O)[C@H](Cc1ccccc1)NC(=O)CNC(=O)[C@@H](CC(=O)O)NC(=O)[C@@H](N)Cc1ccc(O)cc1)C(=O)N[C@@H](CCCN=C(N)N)C(=O)N1CCC[C@H]1C(=O)N[C@@H](CCCCN)C(N)=O`, the Ki worked out at 1.59 nM in assay [1], 0.22 nM on Mu-type opioid receptor and 11.6 nM in assay [2].
In the case of `CC[C@H](C)[C@H](NC(=O)[C@H](CCCNC(=N)N)NC(=O)[C@H](CCCNC(=N)N)NC(=O)[C@H](CC(C)C)NC(=O)[C@H](Cc1ccccc1)NC(=O)[C@H](C)NC(=O)CNC(=O)[C@@H](N)Cc1ccc(O)cc1)C(=O)N[C@@H](CCCNC(=N)N)C(=O)N1CCC[C@H]1C(=O)N[C@@H](CCCCN)C(N)=O`, the figures for the Ki (in assay [1]; on Mu-type opioid receptor) were 0.26 nM and 16.4 nM, respectively.
The compound `CC[C@H](C)[C@H](NC(=O)[C@H](CCCNC(=N)N)NC(=O)[C@H](CCCNC(=N)N)NC(=O)[C@@H]1CNC(=O)C[C@@H](NC(=O)[C@@H](N)Cc2ccc(O)cc2)C(=O)N2CCC[C@H]2C(=O)N[C@@H](Cc2ccccc2)C(=O)N1)C(=O)N[C@@H](CCCNC(=N)N)C(=O)N1CCC[C@H]1C(=O)N[C@@H](CCCCN)C(N)=O` returned an EC50 in assay [3] of 153 nM. Also, the Ki in assay [1] was 9.03 nM; at Mu-type opioid receptor, 125 nM; in assay [2] it was > 10000 nM.
Turning to `CC[C@H](C)[C@H](NC(=O)[C@H](CCCN=C(N)N)NC(=O)[C@H](CCCN=C(N)N)NC(=O)[C@H](CC(C)C)NC(=O)[C@H](Cc1ccccc1)NC(=O)[C@H](Cc1c[nH]c2ccccc12)NC(=O)CNC(=O)[C@@H](N)Cc1ccc(O)cc1)C(=O)N[C@@H](CCCN=C(N)N)C(=O)N1CCC[C@H]1C(=O)N[C@@H](CCCCN)C(N)=O`, the Ki in assay [1] came to 1.56 nM; at Mu-type opioid receptor, 42.7 nM; in assay [2], 168 nM.
For the compound `CC[C@H](C)[C@H](NC(=O)[C@H](CCCN=C(N)N)NC(=O)[C@H](CCCN=C(N)N)NC(=O)[C@H](CN)NC(=O)[C@H](Cc1ccccc1)NC(=O)CNC(=O)[C@@H](CC(=O)O)NC(=O)[C@@H](N)Cc1ccc(O)cc1)C(=O)N[C@@H](CCCN=C(N)N)C(=O)N1CCC[C@H]1C(=O)N[C@@H](CCCCN)C(=O)N[C@@H](CC(C)C)C(=O)N[C@@H](CCCCN)C(N)=O`, the results for the Ki (in assay [1]; at Mu-type opioid receptor; in assay [2]) were 0.2 nM, 0.26 nM and 3.9 nM, respectively.
Taken in the same sequence, the figures for `CC[C@H](C)[C@H](NC(=O)[C@H](CCCNC(=N)N)NC(=O)[C@H](CCCNC(=N)N)NC(=O)[C@H](CC(C)C)NC(=O)[C@H](Cc1ccccc1)NC(=O)[C@@H](Cc1c[nH]c2ccccc12)NC(=O)CNC(=O)[C@@H](N)Cc1ccc(O)cc1)C(=O)N[C@@H](CCCNC(=N)N)C(=O)N1CCC[C@H]1C(=O)N[C@@H](CCCCN)C(N)=O` were 5.41 nM, 45.9 nM and 1080 nM.
On to `CC[C@H](C)[C@H](NC(=O)[C@H](CCCNC(=N)N)NC(=O)[C@H](CCCNC(=N)N)NC(=O)[C@@H]1CNC(=O)C[C@@H](NC(=O)[C@@H](N)Cc2ccc(O)cc2)C(=O)N[C@@H](Cc2c[nH]c3ccccc23)C(=O)N[C@@H](Cc2ccccc2)C(=O)N1)C(=O)N[C@@H](CCCNC(=N)N)C(=O)N1CCC[C@H]1C(=O)N[C@@H](CCCCN)C(N)=O`, for which a half-maximal response in assay [3] (EC50) required 4.19 nM. Also, the inhibitory constant (Ki) in assay [1] came to 1.33 nM; on Mu-type opioid receptor, 2.09 nM; in assay [2], 7070 nM.
In assay [3], `CC[C@H](C)[C@H](NC(=O)[C@H](CCCN=C(N)N)NC(=O)[C@H](CCCN=C(N)N)NC(=O)[C@@H]1CNC(=O)C[C@@H](NC(=O)[C@@H](N)Cc2ccc(O)cc2)C(=O)N[C@@H](C)C(=O)N[C@@H](Cc2ccccc2)C(=O)N1)C(=O)N[C@@H](CCCN=C(N)N)C(=O)N1CCC[C@H]1C(=O)N[C@@H](CCCCN)C(N)=O` came in with an EC50 of 0.65 nM. Moreover, the Ki was 1.1 nM in assay [1], 2.52 nM at Mu-type opioid receptor and 30.8 nM in assay [2].
The corresponding values for `CC[C@H](C)[C@H](NC(=O)[C@H](CCCN=C(N)N)NC(=O)[C@H](CCCN=C(N)N)NC(=O)[C@@H]1CNC(=O)C[C@@H](NC(=O)[C@@H](N)Cc2ccc(O)cc2)C(=O)NCC(=O)N[C@@H](Cc2ccccc2)C(=O)N1)C(=O)N[C@@H](CCCN=C(N)N)C(=O)N1CCC[C@H]1C(=O)N[C@@H](CCCCN)C(N)=O` are 0.39 nM, 0.46 nM, 0.52 nM and 5.1 nM.
Take `CC[C@H](C)[C@H](NC(=O)[C@H](CCCN=C(N)N)NC(=O)[C@H](CCCN=C(N)N)NC(=O)[C@H](CN)NC(=O)[C@H](Cc1ccccc1)NC(=O)[C@H](C)NC(=O)[C@@H](CC(=O)O)NC(=O)[C@@H](N)Cc1ccc(O)cc1)C(=O)N[C@@H](CCCN=C(N)N)C(=O)N1CCC[C@H]1C(=O)N[C@@H](CCCCN)C(N)=O`: the Ki stood at 0.86 nM in assay [1], 2.02 nM on Mu-type opioid receptor and 55.1 nM in assay [2].
The corresponding values for `CC[C@H](C)[C@H](NC(=O)[C@H](CCCN=C(N)N)NC(=O)[C@H](CCCN=C(N)N)NC(=O)[C@H](CC(C)C)NC(=O)[C@H](Cc1ccccc1)NC(=O)CNC(=O)CNC(=O)[C@@H](N)Cc1ccc(O)cc1)C(=O)N[C@@H](CCCN=C(N)N)C(=O)N1CCC[C@H]1C(=O)N[C@@H](CCCCN)C(=O)N[C@@H](CC(C)C)C(=O)N[C@@H](CCCCN)C(N)=O` are 0.39 nM, 1.88 nM and 6.07 nM.
For the compound `CC[C@H](C)[C@H](NC(=O)[C@H](CCCN=C(N)N)NC(=O)[C@H](CCCN=C(N)N)NC(=O)[C@@H]1CNC(=O)C[C@@H](NC(=O)[C@@H](N)Cc2ccc(O)cc2)C(=O)N[C@H](Cc2c[nH]c3ccccc23)C(=O)N[C@@H](Cc2ccccc2)C(=O)N1)C(=O)N[C@@H](CCCN=C(N)N)C(=O)N1CCC[C@H]1C(=O)N[C@@H](CCCCN)C(N)=O`, the response in assay [3] was half-maximal at 12 nM (EC50). Further, the Ki is 2.25 nM in assay [1], 7.27 nM at Mu-type opioid receptor and 949 nM in assay [2].
